Assay results reported in ChEMBL document CHEMBL1130854, “Diarylsulfonamides as selective, non-peptidic thrombin inhibitors” (Bioorg Med Chem Lett, 1998).

Columns and labels:
[1] = Inhibitory activity against trypsin/plasmin/factor Xa
[2] = Compound was tested for the concentration which causes a doubling of the thrombin clotting time of human plasma.; format: functional
Procedure, shortened: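 Human plasma thrombin clotting time measured across inhibitor concentrations (μM). Coagulation time (sec) fitted to y = a + b·x^c, a being the uninhibited clotting time and b, c shape/location parameters. Value taken as the concentration that doubles the clotting time (IC200).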

Prothrombin = Prothrombin (Homo sapiens, UniProt P00734); experiment: Inhibitory activity against thrombin

Row | Compound | Ki [1] [µM] | IC200 [2] [µM] | Ki (Prothrombin) [µM]
1 | O=S(=O)(Nc1cccc(OCCNc2ccncc2)c1)c1ccccc1 | > 500 | 2.3 | –
2 | Cc1cc(NS(=O)(=O)c2ccccc2)cc(OCCNc2ccncc2)c1 | > 500 | 0.29 | 0.023
3 | Cc1cc(NS(=O)(=O)c2ccccc2)cc(OCCCCN=C(N)N)c1 | > 500 | 10 | 0.18
4 | Cc1cc(NS(=O)(=O)c2ccccc2)cc(OCCN=C(N)N)c1 | > 500 | 38 | 2
5 | Cc1cc(NS(=O)(=O)c2ccccc2)cc(OCCCCCN)c1 | > 500 | >250 | 9.9
6 | Cc1cc(NS(=O)(=O)c2ccccc2)cc(OCCCN=C(N)N)c1 | > 500 | 10 | 0.63
7 | Cc1cc(NS(=O)(=O)c2ccccc2)cc(OCCCCCN=C(N)N)c1 | > 500 | 188 | 6.4
8 | Cc1cc(NS(=O)(=O)c2ccccc2)cc(OCCCN)c1 | > 500 | >250 | 170
9 | Cc1cc(NS(=O)(=O)c2ccccc2)cc(OCCCCN)c1 | > 500 | 179 | 6.5
10 | Cc1cc(NS(=O)(=O)c2ccccc2)cc(OCCN)c1 | > 500 | >250 | 240
11 | Cc1cc(NS(=O)(=O)c2ccccc2)cc(OCCCCCCN)c1 | > 500 | >250 | 9
12 | Cc1cc(NS(=O)(=O)c2ccccc2)cc(OCCCCCCN=C(N)N)c1 | > 500 | 237 | 7
